From PubChem BioAssay
TRPC4 agonist = TRPC4 (mouse) channel activation; hit rate 0.49% among 310,000; HEK293 TRPC4beta/mu-opioid, Fluo4 calcium fluorescence; active compounds read high; B-score at 10 µM;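 active means B-score above 5 SD of library B-scores, and initial fluorescence ratio not above library mean plus 5 SD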;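 further: positive B-score marks a calcium rise read as TRPC4 activation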
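system = HEK293 cells stably co-expressing mouse TRPC4beta and mu-opioid receptor | schedule = Fluo4 dye loading 45 min at room temperature, 110 s recording | measure = B-scored integrated calcium fluorescence ratio | signal = Fluo4 calcium-sensitive dye fluorescence, kinetic, 1 Hz baseline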
TRPC6 inhibitor = inhibitors of mouse TRPC6 channel. hit rate 1.1% among 310,000. B-score at 10 µM. Q61143. HEK293-TRPC6, membrane potential dye, ACh-evoked depolarization; active compounds read low;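 active means B-score under library mean minus 3 SD, initial fluorescence not abnormally high, positive integrated signal ratio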;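 further: B-score derived from integrated fluorescence ratio over the kinetic read; more negative B-score means stronger inhibition of depolarization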
Target sequence (Q61143 whole entry, looked up): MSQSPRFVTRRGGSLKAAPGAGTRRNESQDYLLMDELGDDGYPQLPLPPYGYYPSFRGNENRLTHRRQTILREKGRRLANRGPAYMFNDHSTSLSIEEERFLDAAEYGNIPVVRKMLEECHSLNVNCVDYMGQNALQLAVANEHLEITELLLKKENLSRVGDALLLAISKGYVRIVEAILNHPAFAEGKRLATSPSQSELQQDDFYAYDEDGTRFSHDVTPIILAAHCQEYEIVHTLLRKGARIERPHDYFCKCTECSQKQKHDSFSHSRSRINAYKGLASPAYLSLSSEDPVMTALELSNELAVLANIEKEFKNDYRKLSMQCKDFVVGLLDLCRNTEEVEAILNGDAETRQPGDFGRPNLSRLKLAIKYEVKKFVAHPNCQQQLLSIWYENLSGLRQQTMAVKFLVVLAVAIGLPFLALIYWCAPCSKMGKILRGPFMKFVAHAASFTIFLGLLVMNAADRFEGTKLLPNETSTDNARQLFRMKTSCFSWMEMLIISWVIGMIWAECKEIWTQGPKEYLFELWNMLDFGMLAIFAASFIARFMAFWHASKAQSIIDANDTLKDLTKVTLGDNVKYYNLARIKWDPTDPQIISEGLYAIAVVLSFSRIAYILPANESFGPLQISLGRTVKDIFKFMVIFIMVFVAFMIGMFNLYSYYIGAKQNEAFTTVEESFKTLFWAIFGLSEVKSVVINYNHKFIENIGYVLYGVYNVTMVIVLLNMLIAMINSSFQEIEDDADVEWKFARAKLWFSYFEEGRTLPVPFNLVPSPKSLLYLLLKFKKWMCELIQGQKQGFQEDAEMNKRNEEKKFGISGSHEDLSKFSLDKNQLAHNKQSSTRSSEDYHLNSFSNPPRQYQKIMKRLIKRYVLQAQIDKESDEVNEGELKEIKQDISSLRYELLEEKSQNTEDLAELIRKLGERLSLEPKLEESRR
TRPC4 PAM = allosterically enhances the mouse TRPC4 cation channel; Q9QUQ5; HEK293 TRPC4beta/mu-opioid, DAMGO EC20, Fluo-4 Ca2+ flux; active compounds read high; B-score at 10 µM; hit rate 0.42% among 310,000; AID 2227;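 active means B-score of calcium response area above 5 SD of library B-scores, with initial fluorescence ratio within 5 SD of library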;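 further: B-score of integrated fluorescence ratio over time as area under calcium response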
TRPC6 act = activates the mouse TRPC6 cation channel; Q61143; HEK293-TRPC6 membrane potential dye fluorescence; active compounds read high; B-score at 10 µM; hit rate 0.13% among 310,000; AID 2550;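 active means B-score of the integrated fluorescence ratio above library mean plus 3 SD, and starting fluorescence ratio within library mean plus 5 SD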;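 further: higher score means more depolarization so channel activation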
TRPC4 block = inhibitors of mouse TRPC4 channel; Q9QUQ5; HEK293 TRPC4beta/mu-opioid, DAMGO-evoked Fluo4 calcium flux; active compounds read low; B-score at 10 µM; hit rate 0.39% among 300,000;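 active means B-score over 3 SD under the library average, no early fluorescence shift, positive overall ratio signal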
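Test system – stable TRPC4beta/mu-opioid receptor HEK293 cells · Probe or stimulus – DAMGO, a submaximal dose followed by a maximal one · Dosing – one concentration per compound · Signal – Fluo4 calcium fluorescence by kinetic imaging, 5 s 1 Hz baseline · Evaluation – per-well B score of integrated baseline-normalized Fluo4 ratio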
TRPC4 spec 2 = second selectivity test of TRPC6 inhibitors: effect on mouse TRPC4. AID 2776. hit rate 42% among 920. HEK293 TRPC4/MOR, membrane potential dye fluorescence; channel activated by saturating DAMGO dose. inhibition, % at 10 µM. shares compounds with TRPC6 inhibitor;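 active means compounds whose fluorescence signal differed from control wells by over 3 SD, either direction, in both duplicate plates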
TRPC4 spec = mouse TRPC4 off-target activity of TRPC6 inhibitors; shares compounds with TRPC6 inhibitor; HEK293 TRPC4/mu-opioid, membrane potential fluorescence; activity change, negative = inhibition, % at 10 µM; hit rate 61% among 920; AID 2777;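 active means rise or fall in signal beyond 3 SD of buffer-only wells in both replicate plates, either sign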;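 further: integrated kinetic ratio of fluorescence range over baseline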
HEK293 MPD ctr 2-1 = second counter-screen for TRPC6 inhibitors: parental HEK293 cells; shares compounds with TRPC6 inhibitor; parental HEK293 membrane potential dye fluorescence; maximal acetylcholine challenge after compound addition; signal change vs control, % at 10 µM; hit rate 31% among 920; AID 2779;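 active means membrane potential signal moving either way by over 3 SD of the maximum-effect control, in both duplicate plates, meaning non-specific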
HEK293 MPD ctr-1 = parental HEK293 nonspecific activity of TRPC6 inhibitors. shares compounds with TRPC6 inhibitor. parental HEK293 membrane potential dye fluorescence. membrane potential signal change, % at 10 µM. hit rate 60% among 920. AID 2780;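 active means membrane potential signal shifting up or down by more than 3 SD of buffer-only wells, on both duplicate plates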
HEK293 MPD ctr-2 = checks TRPC6 modulator effects in parental HEK293 cells. hit rate 51% among 2,400. membrane potential dye fluorescence. membrane potential signal change, % at 10 µM. shares compounds with TRPC6 inhibitor. AID 488924;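 active means membrane potential signal moves up or down beyond 5 SD from buffer-only wells, on both duplicate plates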
HEK293 MPD ctr 2-2 = second check of TRPC6 modulator effects in parental HEK293 cells. shares compounds with TRPC6 inhibitor. membrane potential dye fluorescence; after compound, maximal acetylcholine stimulation. inhibition, % at 10 µM. hit rate 14% among 2,400. AID 488926;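 active means membrane potential signal drops by more than 5 SD from the mean control signal, in both duplicate plates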;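 further: plate controls were acetylcholine ECmax control wells for no effect and buffer only wells for full effect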
TRPC4/MOR mod = tests whether TRPC6 modulators also affect mouse TRPC4. HEK293 TRPC4/mu-opioid, membrane potential fluorescence. percent change from control (negative = decrease, positive = increase), % at 10 µM. shares compounds with TRPC6 inhibitor. hit rate 69% among 2,400;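 active means membrane potential signal moved up or down beyond 5 SD of buffer control wells, in both duplicate plates, actives on both sides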;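 further: plate controls were assay buffer wells for no effect and DAMGO maximal-effect wells for full effect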
TRPC4/MOR inh 2 = mouse TRPC4 off-target activity of TRPC6 modulators, second screen | shares compounds with TRPC6 inhibitor | HEK293 TRPC4/mu-opioid, membrane potential dye fluorescence; stimulated with maximal-effect DAMGO | inhibition, % at 10 µM | hit rate 55% among 2,400 | AID 488928;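 active means drop in membrane potential signal beyond 5 SD of the control wells in both duplicate plates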;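 further: TRPC4 counter screen for TRPC6 hits run under conditions tuned for TRPC6 not TRPC4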
TRPC6 block conf = confirmation of mouse TRPC6 inhibitors. shares compounds with TRPC6 inhibitor. HEK293-TRPC6, membrane potential dye, ACh-evoked depolarization. inhibition, % at 10 µM. hit rate 43% among 3,300;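 active means fluorescence ratio falls more than 5 SD below the full-stimulation control mean, in both duplicate runs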;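 further: integrated fluorescence ratio of peak minus minimum over baseline after agonist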
TRPC6 act confirm = confirmation of mouse TRPC6 activators; shares compounds with TRPC6 inhibitor; hit rate 11% among 2,800; activation, % at 10 µM; HEK293-TRPC6 membrane potential dye fluorescence, FDSS;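 active means ratio signal rise beyond 5 SD above unstimulated control wells' mean, seen in both duplicate runs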;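 further: plate controls were buffer EC0 wells for no effect and acetylcholine ECmax response for full effect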
An asterisk follows results filed as active; i = inactive; x = no result given; ! = a repeat was not active. Hits are enriched below; roughly 2.3% of the tested compounds scored in any of these assays.

SMILES | TRPC4 agonist | TRPC6 inhibitor | TRPC4 PAM | TRPC6 act | TRPC4 block | HEK293 MPD ctr-2 | HEK293 MPD ctr 2-2 | TRPC4/MOR mod | TRPC4/MOR inh 2 | TRPC6 block conf | TRPC6 act confirm | others
COc1cccc(N2CCN(C3CCCC(C)C3)CC2)c1 (stereo not given) | i | -5.8* | i | i | i | 184%* | i | 38%* | 48%* | i | x
CNC(=O)Cn1c(C)cc(=O)c2cccc(OC)c21 | i | -6.9* | i | i | i | -471%* | i | -70%* | 41%* | 40%* | i
COc1ccc(-c2nn(-c3ccccc3)cc2/C=C/C(=O)N2CCN(c3ccccn3)CC2)cc1 | i | i | i | i | i | x | x | x | x | x | x
COc1cccc(NC(=O)CSc2nnc3ccc(-c4ccncc4)nn23)c1 | i | i | i | i | i | x | x | x | x | x | x
CC(C)(CO)NC(=O)c1ccc2nc(Cc3cccc(Cl)c3)oc2c1 | i | i | i | i | i | x | x | x | x | x | x
CCOC(=O)N1CCC(N2Cc3cccc(C(=O)NCc4ccc(OC)cc4)c3C2=O)CC1 | i | -7.7* | i | i | i | x | x | x | x | i | i | TRPC4 spec 2=i;TRPC4 spec=i;HEK293 MPD ctr 2-1=i;HEK293 MPD ctr-1=i
CCOC(=O)c1ccc(NC(=O)CCC2COc3ccccc3O2)cc1 (stereo not given) | i | i | i | 20* | i | i | i | i | i | x | 136%*
Nc1c2ccccc2nc2ccccc12 | i | -10* | i | i | i | x | x | x | x | 66%*! | i | TRPC4 spec 2=43%*;TRPC4 spec=-37%*;HEK293 MPD ctr 2-1=32%*;HEK293 MPD ctr-1=-420%*
CC(=O)c1ccc(N2CCN(S(=O)(=O)c3ccc4c5c3CC(=O)N5CC(C)S4)CC2)cc1 (stereo not given) | i | i | i | i | i | x | x | x | x | x | x
Cc1c(C)n(CCc2ccccc2)c2ncnc(NCCCN(C)C)c12 | i | -6.3* | i | i | i | -70%* | i | -22%* | 58%* | 58%* | i
COc1ccc(C2NC(=O)NC(O)(C(F)(F)F)C2C(=O)c2ccc(C)cc2)cc1 (stereo not given) | i | -9.6* | i | i | i | x | x | x | x | 65%* | i | TRPC4 spec 2=i;TRPC4 spec=i;HEK293 MPD ctr 2-1=14%*;HEK293 MPD ctr-1=i
CCc1cccc(OCC(=O)Nc2c[nH]c(=O)[nH]c2=O)c1 | i | i | i | i | i | x | x | x | x | x | x
CN(C)CCOC(C1CCCCC1)C1CCCCC1 | i | -5.5* | i | i | i | 230%* | i | 52%* | 50%* | 39%* | x
CN(C)c1ccc(C(=O)N/N=C/c2ccccn2)cc1 | i | -6.6* | i | i | i | -159%* | i | -28%* | 36%* | i | i
CCn1cc(Cl)c(C(=O)Nc2nc3ccccc3n2CCN2CCCCC2)n1 | i | -8.7* | i | i | i | -270%* | 74%* | -42%* | 66%* | 60%* | i
S=C(NCc1ccc(Cl)cc1Cl)NC1CCCCC1 | i | i | i | i | i | x | x | x | x | x | x
COc1ccc(C2CC(=O)C(C=NCCO)=C(O)C2)cc1 (stereo not given) | i | i | i | i | i | x | x | x | x | x | x
CC(=O)c1c2c3c(cccc3n(C)c1=O)C(=O)c1ccccc1-2 | i | i | i | i | i | x | x | x | x | x | x
CCN(CC)CC(O)COc1ccc2c(c1)c(C(C)=O)c(C)n2-c1ccccc1 (stereo not given) | i | -5.5* | i | i | i | i | i | i | 74%* | 50%* | i
COC(=O)CNC(=O)C1CCN(S(=O)(=O)c2cnc[nH]2)CC1 | i | i | i | i | i | x | x | x | x | x | x
Cc1ccc(-c2nnn(CC(=O)N3CCN(c4ccccc4)CC3)n2)o1 | i | -5.3* | i | i | i | i | i | i | i | i | i
O=S(=O)(c1cccc2nsnc12)N1CCCCC1 | i | i | i | i | i | x | x | x | x | x | x
C=CCOc1c(CNC2CCCC2)cc(Cl)cc1OC | i | -5.4* | i | i | -6* | 431%* | 151%* | 99%* | 90%* | 95%* | x
Cc1ccc(NC(=O)C2CCN(S(=O)(=O)c3ccc4[nH]c(=O)oc4c3)CC2)cc1F | i | -5.8* | i | i | i | i | i | i | i | i | i
O=S(=O)(Nc1ccc(N2CCCCC2)cc1)c1ccc(F)c(F)c1 | i | i | i | i | i | x | x | x | x | x | x
Cc1ccc(N2CCN(S(=O)(=O)c3c(C)nc4scc(C)n4c3=O)CC2)c(C)c1 | i | i | i | i | i | x | x | x | x | x | x
COc1ccc2c(c1)N(C)/C(=C1/SC(=NCc3ccccc3)N(c3ccccc3)C1=O)S2 | i | -6.5* | i | i | i | i | i | i | i | i | i
O=C(NNC1=C(C(=O)C(F)(F)F)CCC1)c1cccc(O)c1 | i | i | i | i | i | x | x | x | x | x | x
COc1ccc(NC(=O)CN(c2ccccc2F)S(=O)(=O)c2ccc(C)cc2)cc1 | i | i | i | i | i | x | x | x | x | x | x
